Assay results from ChEMBL document CHEMBL2429865, “Withaferin A, a steroidal lactone from Withania somnifera, induces mitotic catastrophe and growth arrest in prostate cancer cells” (2013).
Calls of active or inactive are those of the source. The rule behind the calls is not given here.

Columns and labels:
PC-3 [1] = experiment: Downregulation of cyclin A2 protein expression in human PC3 cells at IC50 after 12 to 48 hrs by Western blotting analysis; type: functional, cell-based
PC-3 [2] = experiment: Upregulation of Aurora B protein expression in human PC3 cells at IC50 after 12 to 48 hrs by Western blotting analysis; type: functional, cell-based
[3] = biological target: Serine/threonine-protein kinase Chk2 (Homo sapiens) (UniProt O96017); experiment: Reduction in CHK2 phosphorylation at Thr68 in human PC3 cells at IC50 after 12 to 48 hrs by Western blotting analysis; type: cell-based; settings: PC-3
[4] = biological target: T1, Serine/threonine-protein kinase Chk1 (Homo sapiens) (UniProt O14757); experiment: Reduction in CHK1 phosphorylation at Ser345 in human PC3 cells at IC50 after 12 to 48 hrs by Western blotting analysis; type: cell-based; settings: PC-3
T1 sequence (whole entry): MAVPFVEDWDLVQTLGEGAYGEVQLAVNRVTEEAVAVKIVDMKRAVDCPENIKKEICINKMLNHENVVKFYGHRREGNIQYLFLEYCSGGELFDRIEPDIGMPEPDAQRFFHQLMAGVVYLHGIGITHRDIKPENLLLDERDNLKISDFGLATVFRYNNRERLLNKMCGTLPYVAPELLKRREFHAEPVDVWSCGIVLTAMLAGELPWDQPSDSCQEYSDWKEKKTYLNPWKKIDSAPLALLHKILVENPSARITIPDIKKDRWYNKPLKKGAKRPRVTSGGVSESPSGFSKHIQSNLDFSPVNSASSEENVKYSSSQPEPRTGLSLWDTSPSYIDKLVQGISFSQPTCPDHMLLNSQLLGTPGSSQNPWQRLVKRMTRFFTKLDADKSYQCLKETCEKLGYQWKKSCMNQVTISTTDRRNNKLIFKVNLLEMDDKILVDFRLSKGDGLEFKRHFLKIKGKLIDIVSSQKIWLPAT

DU-145 [5] = experiment: Growth inhibition of human DU145 cells assessed as loss of cell viability after 24 hrs by trypan blue exclusion assay; type: functional, cell-based
How it was run: (§1)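 PC-3 (DMEM) and DU-145 (RPMI-1640) cells, with 10% heat-inactivated FBS, are seeded at 3×10⁵ cells/well, cultured 24 h, then exposed to 0.5, 1, 2, 3 and 4 μM for 24 h at 37°C, 5% CO₂. DMSO is ≤0.002%. Viable cells are counted by trypan blue exclusion on a hemocytometer and expressed as % of DMSO control. IC50 is calculated. Mean ± SEM of three independent experiments.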

PC-3 [6] = experiment: Upregulation of p21 mRNA expression in human PC3 cells at IC50 after 12 to 48 hrs by SYBR green staining-based RT-PCR analysis; type: functional, cell-based
[7] = biological target: Aurora kinase B (Homo sapiens) (UniProt Q96GD4); experiment: Induction of Aurora B-mediated histone H3 phosphorylation at Ser10 in human PC3 cells after 12 to 48 hrs by Western blotting analysis; type: cell-based; settings: PC-3
PC-3 [8] = experiment: Downregulation of Myt-1 protein expression in human PC3 cells at 1 uM after 12 to 48 hrs by Western blotting analysis; type: functional, cell-based
How it was run: (§2)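 PC-3 cells are treated with 1 μM for various times. Lysates are made in M-PER buffer with protease inhibitor cocktail, and 25 μg protein is immunoblotted for pWee1 (Ser642), Wee1, pCdc2 (Tyr15), Cdc25C (Ser216) and Myt-1, with β-actin as loading control.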

DU-145 [9] = experiment: Cell cycle arrest in human DU145 cells assessed as accumulation at G2/M phase at 1 uM after 8 hrs by propidium iodide staining-based flow cytometry; type: functional
PC-3 [10] = experiment: Growth inhibition of human PC3 cells assessed as loss of cell viability after 24 hrs by trypan blue exclusion assay; type: functional, cell-based; how it was run: as §1
PC-3 [11] = experiment: Mitotic arrest in human PC3 cells assessed as defect in depolymerization of tubulin-alpha by DAPI staining-based confocal microscopic analysis; type: functional, cell-based
How it was run: (§3)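 PC-3 cells on coverslips are grown to 60% confluence and treated for 24 h. They are fixed in 4% paraformaldehyde for 20 min at room temperature, permeabilized with 0.2% Triton X-100 for 20 min, and immunostained for pH3 (Ser10), Aurora B or α-tubulin with Alexa Fluor secondaries, rhodamine-phalloidin and DAPI. Imaging is by laser scanning confocal microscopy.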

[12] = biological target: Tubulin alpha (Homo sapiens) (UniProt P0DPH7+P68366+Q71U36+P68363+Q9BQE3+Q6PEY2+A6NHL2+Q9NY65); experiment: Inhibition of tubulin-alpha (unknown origin) polymerization by fluorescence-based assay; type: protein assay; settings: TDE = time-dependent effect
PC-3 [13] = experiment: Mitotic arrest in human PC3 cells assessed as accumulation of phosphorylated histone H3 in nucleus by DAPI staining-based confocal microscopic analysis; type: functional, cell-based; how it was run: as §3
[14] = biological target: Cyclin-dependent kinase 1 (Homo sapiens) (UniProt P06493); experiment: Reduction in CDC2 phosphorylation at Tyr15 in human PC3 cells at 1 uM after 12 to 24 hrs by Western blotting analysis; type: cell-based; settings: PC-3; how it was run: as §2
PC-3 [15] = experiment: Downregulation of cyclin E2 protein expression in human PC3 cells at IC50 after 12 to 48 hrs by Western blotting analysis; type: functional, cell-based
[16] = biological target: Wee1-like protein kinase (Homo sapiens) (UniProt P30291); experiment: Induction of Wee1 phosphorylation at Ser642 in human PC3 cells at 1 uM after 12 to 24 hrs by Western blotting analysis; type: cell-based; settings: PC-3; how it was run: as §2
PC-3 [17] = experiment: Induction of cell cycle arrest in human PC3 cells assessed as accumulation at G2/M phase at 1 uM after 24 hrs by propidium iodide staining-based flow cytometry (reference value: 28.3%); type: functional
[18] = biological target: Cyclin-dependent kinase 1/cyclin B1 (Homo sapiens) (UniProt P06493+P14635); experiment: Activation of Cdc2/cyclin B in human PC3 cells; type: cell-based; settings: PC-3
How it was run: (§4)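 Lysates of vehicle- or drug-treated PC-3 cells are diluted in kinase buffer and added to wells precoated with recombinant Cdc25C substrate. Phosphorylation is started with Mg2+ and ATP. Phospho-Cdc25C Ser216 is detected with an HRP-conjugated antibody and TMB colour with stop reagent. The Cdc2-cyclin B1 line uses a parallel kit of the same format.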

PC-3 [19] = experiment: Effect on 14-3-3 protein expression in human PC3 cells at IC50 after 12 to 48 hrs by Western blotting analysis; type: functional, cell-based
PC-3 [20] = experiment: Cell cycle arrest in human PC3 cells assessed as accumulation at G2/M phase at 1 uM after 8 hrs by propidium iodide staining-based flow cytometry; type: functional
DU-145 [21] = experiment: Induction of cell cycle arrest in human DU145 cells assessed as accumulation at G2/M phase at 1 uM after 24 hrs by propidium iodide staining-based flow cytometry (reference value: 22%); type: functional
[22] = biological target: T1, Serine/threonine-protein kinase Chk1 (Homo sapiens); experiment: Activation of Chk1 in human PC3 cells assessed as phosphorylation of CDC25C at Ser216; type: cell-based; settings: PC-3; how it was run: as §4
[23] = biological target: Cyclin-dependent kinase 1 (Homo sapiens) (UniProt P06493); experiment: Reduction in CDC2 phosphorylation at Tyr15 in human PC3 cell cytoplasm at 1 uM after 24 hrs by immunofluorescence assay; settings: PC-3
How it was run: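 PC-3 cells on coverslips at 60% confluence are treated with drug or DMSO for 24 h. They are fixed in 4% paraformaldehyde, permeabilized with 0.2% Triton X-100, and immunostained for pCdc2 (Tyr15) with Alexa Fluor secondary and DAPI counterstain. Images are taken by fluorescence/confocal microscopy.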

PC-3 [24] = experiment: Mitotic arrest in human PC3 cells assessed as punctate distribution of Aurora B in centromeric region of chromosomes by DAPI staining-based confocal microscopic analysis; type: functional, cell-based; how it was run: as §3
PC-3 [25] = experiment: Mitotic arrest in human PC3 cells assessed as distorted spindles and curving microtubule array by DAPI staining-based confocal microscopic analysis; type: functional, cell-based; how it was run: as §3
PC-3 [26] = experiment: Induction of cell cycle arrest in human PC3 cells assessed as accumulation at G2/M phase at 1 uM after 48 hrs by propidium iodide staining-based flow cytometry (reference value: 25.3%); type: functional
DU-145 [27] = experiment: Induction of cell cycle arrest in human DU145 cells assessed as accumulation at G2/M phase at 1 uM after 48 hrs by propidium iodide staining-based flow cytometry (reference value: 22%); type: functional
PC-3 [28] = experiment: Upregulation of p21 protein expression in human PC3 cells at IC50 after 12 to 48 hrs by Western blotting analysis; type: functional, cell-based
[29] = biological target: T2, M-phase inducer phosphatase 3 (Homo sapiens) (UniProt P30307); experiment: Reduction in CDC25C phosphorylation at Ser216 in human PC3 cells at 1 uM after 12 to 24 hrs by Western blotting analysis; type: cell-based; settings: PC-3; how it was run: as §2
T2 sequence (whole entry): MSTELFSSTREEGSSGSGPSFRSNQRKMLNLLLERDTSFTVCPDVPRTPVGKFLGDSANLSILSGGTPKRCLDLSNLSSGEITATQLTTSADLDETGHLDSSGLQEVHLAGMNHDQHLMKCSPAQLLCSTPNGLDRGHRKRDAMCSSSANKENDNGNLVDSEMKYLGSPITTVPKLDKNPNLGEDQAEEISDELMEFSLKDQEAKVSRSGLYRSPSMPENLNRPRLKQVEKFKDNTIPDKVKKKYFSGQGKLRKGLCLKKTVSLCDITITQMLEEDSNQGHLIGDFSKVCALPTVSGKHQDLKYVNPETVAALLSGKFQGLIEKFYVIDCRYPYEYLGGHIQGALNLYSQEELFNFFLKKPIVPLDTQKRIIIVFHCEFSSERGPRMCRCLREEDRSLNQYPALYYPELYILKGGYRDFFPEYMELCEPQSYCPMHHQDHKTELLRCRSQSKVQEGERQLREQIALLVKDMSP

PC-3 [30] = experiment: Downregulation of cyclin B1 protein expression in human PC3 cells at IC50 after 12 to 48 hrs by Western blotting analysis; type: functional, cell-based

Chain of Cyclin-dependent kinase 1 (Homo sapiens) (P06493 whole entry, looked up): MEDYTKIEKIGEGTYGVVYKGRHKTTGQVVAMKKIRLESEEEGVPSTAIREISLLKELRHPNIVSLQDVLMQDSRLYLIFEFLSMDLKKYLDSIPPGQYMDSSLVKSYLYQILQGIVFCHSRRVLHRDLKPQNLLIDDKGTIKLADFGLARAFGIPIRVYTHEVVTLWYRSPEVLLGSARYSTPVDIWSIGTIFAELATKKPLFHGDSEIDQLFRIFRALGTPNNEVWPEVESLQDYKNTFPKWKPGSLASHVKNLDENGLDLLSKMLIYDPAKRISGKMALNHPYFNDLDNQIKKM
Chain of Serine/threonine-protein kinase Chk2 (Homo sapiens) (O96017 whole entry): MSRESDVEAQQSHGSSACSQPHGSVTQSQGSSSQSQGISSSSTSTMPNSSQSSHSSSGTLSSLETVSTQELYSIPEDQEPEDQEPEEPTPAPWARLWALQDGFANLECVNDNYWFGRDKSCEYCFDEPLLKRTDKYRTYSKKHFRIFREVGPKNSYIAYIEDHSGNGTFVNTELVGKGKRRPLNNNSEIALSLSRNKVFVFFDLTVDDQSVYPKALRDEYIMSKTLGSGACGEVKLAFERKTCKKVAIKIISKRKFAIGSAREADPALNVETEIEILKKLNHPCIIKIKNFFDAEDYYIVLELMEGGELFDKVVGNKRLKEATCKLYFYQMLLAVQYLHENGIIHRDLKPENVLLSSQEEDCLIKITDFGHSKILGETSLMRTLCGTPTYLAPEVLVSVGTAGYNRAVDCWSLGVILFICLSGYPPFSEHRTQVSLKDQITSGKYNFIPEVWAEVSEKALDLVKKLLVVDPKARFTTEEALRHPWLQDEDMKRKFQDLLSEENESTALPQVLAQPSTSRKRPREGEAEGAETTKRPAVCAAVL
Chain of Aurora kinase B (Homo sapiens) (Q96GD4 whole entry): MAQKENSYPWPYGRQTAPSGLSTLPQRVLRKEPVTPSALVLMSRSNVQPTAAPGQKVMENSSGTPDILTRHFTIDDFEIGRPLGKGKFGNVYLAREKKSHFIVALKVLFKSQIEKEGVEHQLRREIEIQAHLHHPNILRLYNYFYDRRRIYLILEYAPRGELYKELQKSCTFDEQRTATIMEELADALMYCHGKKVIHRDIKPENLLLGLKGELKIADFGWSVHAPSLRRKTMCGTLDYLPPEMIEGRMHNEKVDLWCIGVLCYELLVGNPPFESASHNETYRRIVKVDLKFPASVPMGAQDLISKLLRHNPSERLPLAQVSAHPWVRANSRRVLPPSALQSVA
Chain of Wee1-like protein kinase (Homo sapiens) (P30291 whole entry, looked up): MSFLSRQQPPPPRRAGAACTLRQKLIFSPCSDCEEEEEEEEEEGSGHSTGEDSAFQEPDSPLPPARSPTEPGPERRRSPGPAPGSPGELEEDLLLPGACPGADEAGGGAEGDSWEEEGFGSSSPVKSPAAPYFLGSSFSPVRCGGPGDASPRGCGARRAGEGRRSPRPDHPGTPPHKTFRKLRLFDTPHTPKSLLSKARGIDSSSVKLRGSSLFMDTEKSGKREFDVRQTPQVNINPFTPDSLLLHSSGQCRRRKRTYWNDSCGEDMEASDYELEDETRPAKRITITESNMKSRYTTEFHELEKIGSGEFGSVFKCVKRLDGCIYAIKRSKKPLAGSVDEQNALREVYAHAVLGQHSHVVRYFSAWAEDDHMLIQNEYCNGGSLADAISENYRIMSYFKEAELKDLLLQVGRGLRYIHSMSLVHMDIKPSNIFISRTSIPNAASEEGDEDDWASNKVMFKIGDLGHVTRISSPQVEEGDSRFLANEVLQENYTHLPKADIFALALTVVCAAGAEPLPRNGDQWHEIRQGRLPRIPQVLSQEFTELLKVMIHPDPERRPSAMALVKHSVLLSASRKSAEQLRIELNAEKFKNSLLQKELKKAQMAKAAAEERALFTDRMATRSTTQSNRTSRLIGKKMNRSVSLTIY
Chain of Cyclin-dependent kinase 1/cyclin B1 (Homo sapiens) (P06493 whole entry, looked up): as the sequence (P06493 whole entry, looked up) above
Chain of Cyclin-dependent kinase 1/cyclin B1 (Homo sapiens) (P14635 whole entry, looked up): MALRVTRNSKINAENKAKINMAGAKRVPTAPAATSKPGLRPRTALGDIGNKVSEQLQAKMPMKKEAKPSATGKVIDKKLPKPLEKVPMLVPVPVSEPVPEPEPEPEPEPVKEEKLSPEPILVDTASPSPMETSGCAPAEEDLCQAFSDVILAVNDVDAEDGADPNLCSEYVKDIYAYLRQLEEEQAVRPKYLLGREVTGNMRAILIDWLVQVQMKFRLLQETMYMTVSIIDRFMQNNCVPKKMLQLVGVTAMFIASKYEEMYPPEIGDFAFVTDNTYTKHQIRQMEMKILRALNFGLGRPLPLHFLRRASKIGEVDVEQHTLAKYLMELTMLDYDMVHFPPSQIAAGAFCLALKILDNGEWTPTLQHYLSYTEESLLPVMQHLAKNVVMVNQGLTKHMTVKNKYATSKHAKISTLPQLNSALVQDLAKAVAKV

In the case of `CC1=C(CO)C(=O)O[C@@H]([C@@H](C)[C@H]2CC[C@H]3[C@@H]4C[C@H]5O[C@]56[C@@H](O)C=CC(=O)[C@]6(C)[C@H]4CC[C@]23C)C1` [WITHAFERIN A], the Activity (PC-3 [1]) is reported as “Active”, the Activity (PC-3 [2]) is reported as “Active” and the Activity [3] is reported as “Active”. For the same molecule, the Activity [4] was “Active”, the “growth inhibition (GI)” value (DU-145 [5]) was “Dose-dependent effect” and the Activity (PC-3 [6]) was “Active”. The Activity [7] was “Active”, the Activity (PC-3 [8]) was “Active” and the Activity (DU-145 [9]) was “Active”. The “growth inhibition (GI)” value (PC-3 [10]) was “Dose-dependent effect”, the Activity (PC-3 [11]) was “Active” and the inhibition [12] was “tde”. The Activity (PC-3 [13]) was “Active”, the Activity [14] was “Active” and the Activity (PC-3 [15]) was “Active”. For the same molecule, the Activity [16] was “Active”, the Activity (PC-3 [17]) was 62.7% and the Activity [18] was “inactive”. The Activity (PC-3 [19]) was “inactive”, the Activity (PC-3 [20]) was “Active” and the Activity (DU-145 [21]) was 36.75%. The Activity [22] was “inactive”, the Activity [23] was “Active” and the Activity (PC-3 [24]) was “Active”. For the same molecule, the Activity (PC-3 [25]) was “Active”, the Activity (PC-3 [26]) was 60.7% and the Activity (DU-145 [27]) was 24.75%. For the same molecule, the Activity (PC-3 [28]) was “Active”, the Activity [29] was “Active” and the Activity (PC-3 [30]) was “Active”.
